Measured values as given in ChEMBL document CHEMBL1123247, “Nucleoside conjugates. 7. Synthesis and antitumor activity of 1-beta-D-arabinofuranosylcytosine conjugates of ether lipids” (J Med Chem, 1986).

Assays:
[1] = test system: AMML; test: Compound was tested for the inhibition of AMML (acute myelomonocytic leukemia); assay type: functional, cell-based; settings: Homo sapiens
Method in brief: (§1)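 Human leukemia and solid tumor cells in culture were exposed to compound for 48 h. Viability was scored by trypan blue dye exclusion. IC50 (50% inhibition) was estimated from response curves of three separate experiments.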

[2] = test system: CML/BC; test: Compound was tested for the inhibition of CML/BC(chronic myeloid leukemia, blast crisis); assay type: functional, cell-based; settings: Homo sapiens; method in brief: as §1
[3] = test system: Glioblastoma cell line; test: Compound was tested for the inhibition of glioblastoma; assay type: functional, cell-based; settings: Homo sapiens; method in brief: as §1
[4] = test system: HL-60; test: Compound was tested for the inhibition of human HL60 Leukemia; assay type: functional, cell-based; method in brief: as §1
[5] = test system: L1210; test: Antitumor activity was determined against the ip implanted L1210 leukemia in mice by percent median survival rate (treated/control) at 300 mg/kg (treatment of 1qd schedule) dosage; 9.5/8.0; assay type: functional, Mus musculus; settings: route intraperitoneal
Method in brief: (§2)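 DBA/2J mice, 23-28 g, in groups of 6, were inoculated ip with 1×10^6 L1210 cells on day 0. Dosing was ip starting 24 h later on the stated daily schedules. Conjugates were given as sonicated solutions and reference prodrugs as suspensions in 0.9% NaCl with 0.5% Tween-80. Mice were observed daily until death or 45 days. Median survival T/C was calculated from survivors per NCI protocols.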

[6] = test system: L1210; test: Antitumor activity was determined against the ip implanted L1210 leukemia in mice by range in survival days at 300 mg/kg (treatment of 1qd schedule) dosage; Range is 9-10; assay type: functional, Mus musculus; settings: route intraperitoneal; method in brief: as §2
[7] = test system: L1210; test: Antitumor activity was determined against the ip implanted L1210 leukemia in mice by range in survival days at 80 mg/kg (treatment of 1-5qd schedule) dosage; Range is 17-18; assay type: functional, Mus musculus; settings: route intraperitoneal; method in brief: as §2
[8] = test system: L1210; test: Antitumor activity against the ip implanted L1210 leukemia in mice expressed as optimal dose (1-5qd treatment schedule) required to produce greatest increase in life span was determined; assay type: functional, Mus musculus
Method in brief: (§3)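 DBA/2J mice, groups of 6 (23-28 g), were inoculated ip with 1 × 10^6 L1210 cells on day 0. Dosing was ip from 24 h, in 0.9% NaCl with 0.5% Tween-80 (sonicated solution or suspension). Mice were observed daily until death or day 45. Median survival T/C followed NCI protocols, and ILS = (T/C − 1) × 100. Active range means doses giving ILS ≥25%; optimal dose means greatest ILS.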

[9] = test system: L1210; test: Antitumor activity against the ip implanted L1210 leukemia in mice expressed as optimal dose (1 qd treatment schedule) required to produce greatest increase in life span was determined; assay type: functional, Mus musculus; method in brief: as §3
[10] = test system: L1210; test: Antitumor activity was determined against the ip implanted L1210 leukemia in mice by change in […] at 80 mg/kg (treatment of 1-5qd schedule) dosage; assay type: functional, Mus musculus; settings: route intraperitoneal
Method in brief: (§4)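 DBA/2J mice, 6 per group (wt 23-28 g), inoculated ip with 1×10^6 L1210 cells on day 0. Treatment was given ip in 0.9% NaCl with 0.5% Tween-80, starting 24 h later. Weight change was taken on day 8. Mice were observed daily until death or 45 days. Median survival T/C and %ILS = (T/C − 1) × 100 came from survivors per NCI protocols, and 45-day survivors were counted.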

[11] = test system: L1210; test: Antitumor activity was determined against the ip implanted L1210 leukemia in mice by change in […] at 300 mg/kg (treatment of 1qd schedule) dosage; assay type: functional, Mus musculus; settings: route intraperitoneal; method in brief: as §4
[12] = test system: L1210; test: Antitumor activity was determined against the ip implanted L1210 leukemia in mice by 45-day survivors in mice at 300 mg/kg (treatment of 1qd schedule) dosage; assay type: functional, Mus musculus; settings: route intraperitoneal
Method in brief: (§5)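 DBA/2J mice in groups of 6 (wt 23-28 g) were inoculated ip with 1×10^6 L1210 cells on day 0. Dosing was ip from 24 h, in 0.9% NaCl with 0.5% Tween-80 (conjugates sonicated), across a range of doses. Mice were observed daily until death or 45 days. Median T/C was computed from survivors per NCI protocols, and ILS = (T/C − 1)×100.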

[13] = test system: L1210; test: Antitumor activity was determined against the ip implanted L1210 leukemia in mice by 45-day survivors in mice at 80 mg/kg (treatment of 1-5qd schedule) dosage; assay type: functional, Mus musculus; settings: route intraperitoneal; method in brief: as §5
[14] = test system: L1210; test: Antitumor activity was determined against the ip implanted L1210 leukemia in mice by percent increase in life span at 80 mg/kg (treatment of 1-5qd schedule) dosage; assay type: functional, Mus musculus; settings: route intraperitoneal; method in brief: as §5
[15] = test system: L1210; test: Antitumor activity was determined against the ip implanted L1210 leukemia in mice by percent median survival rate (treated/control) at 80 mg/kg (treatment of 1-5qd schedule) dosage; 18.0/7.0; assay type: functional, Mus musculus; settings: route intraperitoneal; method in brief: as §2
[16] = test system: L1210; test: Antitumor activity was determined against the ip implanted L1210 leukemia in mice by percent increase in life span at 300 mg/kg (treatment of 1qd schedule) dosage; assay type: functional, Mus musculus; settings: route intraperitoneal; method in brief: as §5
[17] = test system: NSCLC; test: Compound was tested for the inhibition of non- small cell lung cancer; assay type: functional, cell-based; settings: Homo sapiens; method in brief: as §1
[18] = test system: P388; test: Antitumor activity was determined against the ip implanted P388 leukemia in mice by percent increase in life span at 60 mg/kg (1-5qd treatment schedule) dosage; assay type: functional, Mus musculus; settings: route intraperitoneal
Method in brief: (§6)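 DBA/2J mice, 23-33 g, in groups of 6, were inoculated ip with 1×10^6 P388 cells on day 0. Dosing was ip from 24 h on the stated schedules, in 0.9% NaCl with 0.5% Tween-80 (sonicated solution or suspension). Survival was followed daily until death or 45 days. Median T/C was calculated from survivors per NCI protocols, with ILS = (T/C − 1) × 100.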

[19] = test system: P388; test: Antitumor activity was determined against the ip implanted P388 leukemia in mice by percent median survival rate (treated/control) at 300 mg/kg (1 qd treatment schedule) dosage; 12.5/11.0; assay type: functional, Mus musculus; settings: route intraperitoneal
[20] = test system: P388; test: Antitumor activity was determined against the ip implanted P388 leukemia in mice by 45-day survivors in mice at 300 mg/kg (1 qd treatment schedule) dosage; assay type: functional, Mus musculus; settings: route intraperitoneal; method in brief: as §6
[21] = test system: P388; test: Antitumor activity was determined against the ip implanted P388 leukemia in mice by 45-day survivors in mice at 60 mg/kg (1-5qd treatment schedule) dosage; assay type: functional, Mus musculus; settings: route intraperitoneal; method in brief: as §6
[22] = test system: P388; test: Antitumor activity was determined against the ip implanted P388 leukemia in mice by percent median survival rate (treated/control) at 60 mg/kg (1-5qd treatment schedule) dosage; 21.0/12.0; assay type: functional, Mus musculus; settings: route intraperitoneal
[23] = test system: P388; test: Antitumor activity against ip implanted P388 leukemia in mice expressed as active dose range (1-5qd treatment schedule) required to produce increase in life span by >25% was determined; Range is 60-80; assay type: functional, Mus musculus
Method in brief: (§7)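 P388 leukemia: 1 × 10^6 cells were given ip on day 0 to DBA/2J mice, groups of 6 (23-33 g). Treatment was ip from 24 h after inoculation, vehicle 0.9% NaCl with 0.5% Tween-80. Mice were observed daily until death or 45 days. Median survival T/C was calculated from survivors per NCI protocols, and ILS = (T/C − 1) × 100. Active range means doses giving ILS ≥25%; optimal dose means greatest ILS.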

[24] = test system: P388; test: Antitumor activity was determined against the ip implanted P388 leukemia in mice by range in survival days at 60 mg/kg (1-5qd treatment schedule) dosage; Range is 18-21; assay type: functional, Mus musculus; settings: route intraperitoneal
[25] = test system: P388; test: Antitumor activity was determined against the ip implanted P388 leukemia in mice by change in […] at 300 mg/kg (1 qd treatment schedule) dosage; assay type: functional, Mus musculus; settings: route intraperitoneal
Method in brief: (§8)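 P388 leukemia, 1×10^6 cells implanted ip on day 0 into DBA/2J mice, groups of 6 (wt 23-33 g). Dosing ip started 24 h post-inoculation, vehicle 0.9% NaCl containing 0.5% Tween-80. Animals were observed daily until death or 45 days. Outputs were weight change, median survival T/C from survivors per NCI protocols, and %ILS = (T/C − 1) × 100.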

[26] = test system: P388; test: Antitumor activity was determined against the ip implanted P388 leukemia in mice by change in […] at 60 mg/kg (1-5qd treatment schedule) dosage; assay type: functional, Mus musculus; settings: route intraperitoneal; method in brief: as §8
[27] = test system: P388; test: Antitumor activity was determined against the ip implanted P388 leukemia in mice by range in survival days at 300 mg/kg (1 qd treatment schedule) dosage; Range is 3-18; assay type: functional, Mus musculus; settings: route intraperitoneal
[28] = test system: P388; test: Antitumor activity was determined against the ip implanted P388 leukemia in mice by percent increase in life span at 300 mg/kg (1 qd treatment schedule) dosage; assay type: functional, Mus musculus; settings: route intraperitoneal; method in brief: as §6
[29] = test system: P388; test: Antitumor activity against the ip implanted P388 leukemia in mice expressed as optimal dose (1-5qd treatment schedule) required to produce greatest increase in life span was determined; assay type: functional, Mus musculus; set-up: unit: mg/kg; method in brief: as §7
[30] = test system: P388; test: Antitumor activity against the ip implanted P388 leukemia in mice expressed as optimal dose (1 qd treatment schedule) required to produce greatest increase in life span was determined; assay type: functional, Mus musculus; method in brief: as §7
[31] = test system: Small cell lung cancer cell line; test: Compound was tested for the inhibition of small cell lung cancer; assay type: functional, cell-based; settings: Homo sapiens; method in brief: as §1
[32] = test system: L1210; test: Antitumor activity against ip implanted L1210 leukemia in mice expressed as active dose range (1-5qd treatment schedule) required to produce increase in life span by >25% was determined; Range is 10-120

CCCCCCCCCCCCCCCCCCOCC(COP(=O)(O)OP(=O)(O)OC[C@H]1O[C@@H](n2ccc(N)nc2=O)[C@@H](O)[C@@H]1O)OC (mixture of isomers)
IC50 [1]: 2.3 µM
IC50 [2]: 1.2 µM
IC50 [3]: 47 µM
IC50 [4]: 13 µM
median survival time [5]: 9.5 days
Range [6]: 9
Range [7]: 17
Optimal dose [8]: 80 mg
Optimal dose [9]: 300 mg/kg/day
Weight change [10]: -1.53 g mouse-1
Weight change [11]: 2.58 g mouse-1
Survivors [12]: 0
Survivors [13]: 0
ILS [14]: 157
T/C [15]: 18%
ILS [16]: 12
IC50 [17]: 38 µM
ILS [18]: 75
T/C [19]: 12.5%
Survivors [20]: 0
Survivors [21]: 0
T/C [22]: 21%
Active dose range [23]: 60 mg/kg/day
Range [24]: 18
Weight change [25]: 0.38 g mouse-1
Weight change [26]: 0.04 g mouse-1
Range [27]: 3
ILS [28]: 14
Optimal dose [29]: 60 mg
Optimal dose [30]: 300 mg
IC50 [31]: > 100 µM
Active dose range [32]: 10 mg/kg/day
